Published values pooled from the literature.
Compare with care: the assays were run in different laboratories.
Observed: metabolic stability
Host: mouse
Matrix: liver microsomes

CCCN(CCC)CCNc1ccc2c(=O)c3c([nH]c2c1)CCCC3  microsomal CLint (1 µM, pH 7.4): 81.9 µL/min/mg
CC1(C)NC(=O)N(c2ccc3c(c2)OC(F)(F)O3)C1=O  microsomal CLint: < 7 µL/min/mg
CCN(CC)CCNC(=O)c1c(C)[nH]c(/C=C2\C(=O)Nc3ccc(F)cc32)c1C  microsomal CLint: 41 µL/min/mg
CC(C)n1ncc2c(C(=O)NCC3(F)CNC3)cc(C3CC3)nc21  microsomal CLint: 19.8 µL/min/mg
Cc1cc(N2C(=O)NC(C)(C)C2=O)cc(C(F)(F)F)n1  microsomal CLint: 19 µL/min/mg
O=C(O)Cc1ccccc1Nc1c(Cl)cccc1Cl  microsomal CLint: 31.2 µL/min/mg
O=C1NC2(CCS(=O)(=O)CC2)C(=O)N1c1ccc(F)c(C(F)(F)F)c1  microsomal CLint: < 7 µL/min/mg
CONC(=O)c1cccc2c1cc(C)n2-c1nc2c(c(NCc3ccccc3)n1)CCCN2  microsomal CLint (1 µM, pH 7.4): 619 µL/min/mg
CCS(=O)(=O)N1CCC2(CC1)NC(=O)N(c1ccc(F)c(C(F)(F)F)c1)C2=O  microsomal CLint: < 7 µL/min/mg
O=c1c2ccc(Oc3ccc(OC(F)(F)F)cc3)cc2[nH]c2cc(Cl)c(F)cc12  microsomal CLint (1 µM, pH 7.4): 1.84 µL/min/mg
CNCCNC(=O)c1cc(C(C)C)nc2c1cnn2C(C)C  microsomal CLint: 175 µL/min/mg
CCCN(CCC)CCCOc1ccc2c(=O)c3c([nH]c2c1)CCCC3  microsomal CLint (1 µM, pH 7.4): 34.1 µL/min/mg
CC(C)n1ncc2c(C(=O)NCC3(C)CNC3)cc(C3CC3)nc21  microsomal CLint: < 9.6 µL/min/mg
O=c1c2c([nH]c3cc(OCc4ccc(OC(F)(F)F)cc4)ccc13)CCCC2  microsomal CLint (1 µM, pH 7.4): 19.7 µL/min/mg
CC1(C)NC(=O)N(c2ccc(F)c(OC(F)(F)F)c2)C1=O  microsomal CLint: < 7 µL/min/mg
O=c1c2c([nH]c3cc(OC(F)(F)F)ccc13)CCCC2  microsomal CLint (1 µM, pH 7.4): 139 µL/min/mg
CC1(C)NC(=O)N(c2ccc(F)c(Br)c2)C1=O  microsomal CLint: 8 µL/min/mg
Cc1[nH]c(C)c(S(=O)(=O)Nc2ccc(C(F)(F)F)c(Cl)c2)c1C(=O)N1CCC(F)(F)C1  microsomal CLint: 59 µL/min/mg
